An excerpt weighted towards active compounds, which were near 1.6% of everything screened.
PG9 Ab binder: PG9 antibody binding by small molecule. TR-FRET gp120-PG9 antibody binding. inhibition, % at 6.7 µM. hit rate 0.43% among 360,000. AID 624416; in the data active = inhibition above about 8.5%
PKA-R2B activ: activates the human PKA-R2B holoenzyme complex; activation, % at 11.4 µM; hit rate 0.079% among 340,000; PKA-R2B holoenzyme dissociation, Cy5-IP20 fluorescence polarization; R2B truncated from residue 108, S112A mutant; 0% DMSO only, 100% 113 µM cGMP; P22694+P31323;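 active = activation above a cutoff set at the mean over all compounds plus 3 SD, cut at about 18% in these data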;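 note: higher means more holoenzyme dissociation and a rise in polarization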
Rev-erbA mod: modulates human Rev-erb alpha binding to DNA | P20393 | Rev-erbα–FITC-DNA binding, fluorescence polarization, 90 min | activity, % at 10 µM | hit rate 0.79% among 370,000 | AID 1259318;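 active = activity above about 14%, limit read from the data; passing the limit was not always enough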
Target sequence (P20393 whole entry, looked up): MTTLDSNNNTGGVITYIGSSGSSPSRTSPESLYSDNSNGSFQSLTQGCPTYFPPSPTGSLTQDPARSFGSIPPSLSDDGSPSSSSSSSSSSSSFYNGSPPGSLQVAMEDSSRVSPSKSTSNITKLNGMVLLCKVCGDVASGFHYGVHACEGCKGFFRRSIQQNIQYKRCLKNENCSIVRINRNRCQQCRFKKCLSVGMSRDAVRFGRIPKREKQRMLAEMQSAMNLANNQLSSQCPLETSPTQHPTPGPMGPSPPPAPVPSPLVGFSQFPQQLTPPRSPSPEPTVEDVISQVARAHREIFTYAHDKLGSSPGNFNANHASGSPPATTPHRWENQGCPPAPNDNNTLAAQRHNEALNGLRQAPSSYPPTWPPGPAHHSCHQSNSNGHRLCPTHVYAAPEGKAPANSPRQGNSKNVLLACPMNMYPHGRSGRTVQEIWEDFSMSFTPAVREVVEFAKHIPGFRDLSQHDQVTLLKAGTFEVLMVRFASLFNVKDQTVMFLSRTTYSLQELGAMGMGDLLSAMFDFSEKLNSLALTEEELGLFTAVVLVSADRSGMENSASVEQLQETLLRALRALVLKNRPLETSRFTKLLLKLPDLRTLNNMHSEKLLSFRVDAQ
NR2E3 ag-1: agonists of human nuclear receptor NR2E3; Q9Y5X4; GST-NR2E3/biotin-RetCOR TR-FRET, 1536-well; hit rate 0.12% among 320,000; AID 2300; inhibition of corepressor binding, % at 4.78 µM;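 active = percent inhibition above the cutoff of mean plus 3 SD of all tested compounds, set per screening campaign, cut at about 20% in these data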
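Test system – NR2E3–RetCOR corepressor complex · Quantity – NR2E3 fusion 1.35 nM · Buffer or medium – Tris pH 7.5 · Incubation – Compound–protein incubation for 5 h at 4 °C · Technique – TR-FRET, Eu(K)-anti-GST donor, streptavidin-D2 acceptor, ex 340, em 617/671 nm · Evaluation – percent inhibition of 671/617 nm emission ratio versus biotin and DMSO controls · Plate – 1536-well format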
PKA-R1A activ: activators of PKA-R1A complex | AID 504707 | P00514+P68181 | PKA-R1A dissociation, Cy5-IP20 fluorescence polarization; scaled: DMSO 0%, 113 µM cGMP 100% | hit rate 0.083% among 340,000 | activation, % at 11.4 µM;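 active = percent activation above the mean of all tested compounds plus 3 SD, cut at about 19% in these data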;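 note: higher means more PKAc released from R1A so a rise in polarization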
NR2E3 ag-2: agonists of human NR2E3 nuclear receptor. inhibition of corepressor binding, % at 3.98 µM. hit rate 0.35% among 360,000. AID 602229. Q9Y5X4. CHO-S Gal4-NCOR/VP16-NR2E3 two-hybrid, luciferase;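 active = inhibition above the mean of all tested compounds plus 3 SD, cut at about 70% in these data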;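 note: higher means lower luciferase signal from less NR2E3 corepressor binding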
NR2E3 ag confirm: NR2E3 (human) agonism, confirmation | activation (reported as inhibition), % at 3.98 µM | shares compounds with NR2E3 ag-1 | cell-free NR2E3 corepressor release, TR-FRET, 5 h | hit rate 39% among 360; in the data active = activation above about 20%
PPARg-NCOR2 ctr: releases PPARgamma from NCOR2 in NR2E3 counter-screen; inhibition, % at 3.98 µM; hit rate 45% among 360; shares compounds with NR2E3 ag-1; TR-FRET PPARg-NCOR2 coregulator interaction, biochemical; in the data active = inhibition above about 20%
A number is an active result; n = inactive; x = no result shown.

SMILES | PG9 Ab binder | PKA-R2B activ | Rev-erbA mod | NR2E3 ag-1 | PKA-R1A activ | NR2E3 ag-2 | NR2E3 ag confirm | PPARg-NCOR2 ctr
C=CCSc1nc(-c2ccccc2)c(C#N)c(=O)[nH]1 | n | n | n | 22 | n | n | n | 41
CCOC(=O)COc1cc(Br)c(/C=N/Nc2ccccc2)cc1OC | n | n | n | 26 | n | n | n | n
CN(c1ccccc1)c1nc(N2CCCC2)nc(-n2ccnc2)n1 | n | n | n | n | n | n | x | x
COc1cc(/C=C2/C(=O)N(c3ccc([N+](=O)[O-])cc3)N=C2N2CCOCC2)ccc1O | n | n | n | 29 | n | n | n | 48
CN(CC(=O)NCCC1=CCCCC1)S(=O)(=O)c1ccc2c(c1)c(=O)n(C)c(=O)n2C | n | n | n | 24 | n | n | n | n
COCCn1c(N)c(C(=O)NCC2CCCO2)c2nc3ccccc3nc21 (configuration not stated) | n | n | n | 36 | n | n | n | n
O=C(OC12CCCN(C1)/C(=C/c1cccc(Cl)c1)C2)c1ccccc1 (configuration not stated) | x | x | n | x | x | x | x | x
COC[C@H]1CCCN1c1ccc2c(c1)O[C@H](C)CCN(C1CC1)S2(=O)=O | x | x | n | x | x | x | x | x
COc1ccc(Cl)cc1NC(=O)CN(C)C(=O)c1ccc(N2CCCCC2)c([N+](=O)[O-])c1 | n | n | n | n | n | n | x | x
COC(=O)c1sc(NC(=O)c2ccco2)c(C#N)c1C | n | n | n | n | n | n | x | x
O=C(C1=C(O)C(=O)N(CCN2CCOCC2)C1c1cccnc1)c1cc2ccccc2o1 (configuration not stated) | n | n | n | 32 | n | n | n | n
COc1ccc(OC)c(NC(=O)Cc2nn(C)c(=O)c3ccccc23)c1 | n | n | n | n | n | n | x | x
COC(=O)c1cc2sc(Cl)cc2n1Cc1nc(-c2ccccc2)oc1C | n | n | n | 25 | n | n | n | n
NC(=O)c1cc[n+](CC2=C(C(=O)O)N3C(=O)[C@@H](NC(=O)C(c4ccccc4)S(=O)(=O)[O-])[C@H]3SC2)cc1 (some centres not stated) | x | n | x | 23 | n | n | n | n
Cc1c(N2C(=O)c3ccc(Br)cc3C2=O)c(=O)n(-c2ccccc2)n1C | n | n | n | n | n | n | x | x
CC(C)N1Cc2nnn(Cc3ccccc3)c2-c2ccccc2S1(=O)=O | x | x | n | x | x | x | x | x
CCOc1ccc(-n2c(=O)c3c(C)c(C(=O)N(C)C)sc3n(CC(=O)Nc3ccccc3F)c2=O)cc1 | n | n | n | n | n | n | x | x
O=C(Nc1nc(-c2cccs2)c(C(=O)C(F)(F)F)s1)c1ccco1 | n | n | n | 30 | n | n | 34 | 32
c1ccc(-c2nn3c(-c4ccccc4)nnc3s2)cc1 | n | n | n | n | n | n | x | x
Cc1ccccc1OCC(=O)Nc1sc2c(c1C#N)CC(C)(C)NC2(C)C | n | n | n | n | n | n | x | x
Cn1nc(C(=O)N2CCC(C(N)=O)CC2)c2c1-c1ccccc1SC2 | n | n | n | 27 | n | n | n | n
c1ccc(-c2cccc(CNc3nc(-c4ccccn4)nnc3-c3ccccc3)c2)cc1 | x | x | n | x | x | x | x | x
COc1cccc2c1NC(C(=O)O)C1CC=CC21 (configuration not stated) | x | n | x | 22 | n | n | n | n
O=C(C1=C(O)C(=O)N(CCN2CCOCC2)C1c1cccs1)c1cc2ccccc2o1 (configuration not stated) | n | n | n | 30 | n | n | 31 | 34
CSCC[C@H](N)C(=O)O | x | x | n | x | x | x | x | x
SMILES | PG9 Ab binder | PKA-R2B activ | Rev-erbA mod | NR2E3 ag-1 | PKA-R1A activ | NR2E3 ag-2 | NR2E3 ag confirm | PPARg-NCOR2 ctr
C=CCOc1ccc(/C(O)=C2\C(=O)C(=O)N(CCOC)C2c2cccnc2)cc1 (configuration not stated) | n | n | n | 21 | n | n | n | n
COc1ccccc1NC(=O)N1CCC(NC(=O)C2CCCCC2)CC1 | n | n | n | 32 | n | n | n | n
CC(C)CC1NC(=O)c2ccccc2-n2c1nc1ccc(Cl)cc1c2=O (configuration not stated) | n | x | n | x | x | x | x | x
COc1ccc(-c2c(C(C)=O)c(C)nc3sc4c(=N)n(N)cnc4c23)cc1 | n | n | n | n | n | n | x | x
COCCn1c(SCC(=O)NCCc2ccc(OC)c(OC)c2)nc2c([nH]c3ccccc32)c1=O | n | n | n | n | n | n | x | x
Cc1c(N2C(=O)c3ccc4c5c(ccc(c35)C2=O)CC4)c(=O)n(-c2ccccc2)n1C | x | n | x | 21 | n | n | 26 | n
Cc1ccsc1S(=O)(=O)n1c(CN2CCOCC2)nc2ccccc21 | x | x | n | x | x | x | x | x
CCCCCN1CCCCC(NC(=O)c2cccc(C(F)(F)F)c2)C1=O (configuration not stated) | x | x | n | x | x | x | x | x
CC(C)c1nc2sc3c(=O)[nH]c(=S)[nH]c3c2c2c1CCCC2 | n | n | n | 24 | n | n | 45 | 44
Cc1ccc(N/N=C(\C#N)C(=O)c2ccsc2)cc1 | n | n | n | n | n | n | x | x
O=C(O[C@@H]1OC2COC(=O)c3cc(O)c(O)c(O)c3-c3c(cc(O)c(O)c3O)C(=O)O[C@@H]([C@H]1O)[C@@H]2O)c1cc(O)c(O)c(O)c1 | x | n | x | 24 | n | n | n | n
Cc1c2cc(O)c(=O)cc-2oc2cc(O)c(O)cc12 | n | n | n | 40 | n | n | 20 | n
CN(C(=O)c1ccc(NC(=O)Cc2ccc(NC(=O)C3CCN(C(=O)C4CCCC4)CC3)cc2)cc1)C1CC1 | n | n | n | 25 | n | n | n | n
C=CCc1c(C)nc(SC)nc1Nc1ccc(C)cc1 | n | n | n | 25 | n | n | n | n
N#CC1=C2SCN(Cc3ccccc3)CN2C(=O)CC1c1cccs1 (configuration not stated) | n | n | n | 22 | n | n | n | n
Cc1cc(C(=O)OCC(=O)c2ccc(Br)s2)no1 | x | n | n | 25 | n | n | n | n
